ChEMBL document CHEMBL1124424, “Effects of steroid D-ring modification on suicide inactivation and competitive inhibition of aromatase by analogues of androsta-1,4-diene-3,17-dione” (J Med Chem, 1989)

Legend:
Aromatase [1] = target: T1, Aromatase (Homo sapiens, UniProt P11511); assay: Competitive inhibition of binding to human placental Cytochrome P450 19A1
T1 sequence (P11511 whole entry): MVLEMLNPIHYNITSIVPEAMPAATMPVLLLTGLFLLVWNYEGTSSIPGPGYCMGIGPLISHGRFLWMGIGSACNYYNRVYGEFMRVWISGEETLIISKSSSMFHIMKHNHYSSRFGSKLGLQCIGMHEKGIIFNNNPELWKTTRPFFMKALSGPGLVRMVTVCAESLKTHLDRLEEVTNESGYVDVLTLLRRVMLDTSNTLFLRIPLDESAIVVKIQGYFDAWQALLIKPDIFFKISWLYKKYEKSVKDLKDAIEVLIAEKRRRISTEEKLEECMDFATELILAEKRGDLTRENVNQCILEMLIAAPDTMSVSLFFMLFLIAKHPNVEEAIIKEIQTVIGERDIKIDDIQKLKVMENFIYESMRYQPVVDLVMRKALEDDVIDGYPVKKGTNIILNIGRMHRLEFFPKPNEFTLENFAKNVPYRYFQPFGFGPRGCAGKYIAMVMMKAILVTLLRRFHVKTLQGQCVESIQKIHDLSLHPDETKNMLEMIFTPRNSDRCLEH
Summary of the method: (§1)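 Human placental microsomes (stored at -70 °C) in incubation buffer containing 4% by weight propylene glycol. Aromatase assays ran 1–5 min with five androstenedione concentrations (0.05–1.0 μM) and varied inhibitor concentrations. Ki is the average of two determinations at each of two inhibitor concentrations, with average deviation. Androstenedione Km was determined in each experiment, and the Ki/Km ratio was calculated.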

Aromatase [2] = target: T1, Aromatase; assay: Ratio of Ki to Km for human placental cytochrome P450 19A1; summary of the method: as §1
[3] = Limiting t1/2 is the half life of aromatase inactivation in the presence of saturating concentrations of inhibitor
Summary of the method: (§2)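 Human placental microsomes (stored -70 °C; protein 8.9–16.4 mg/mL, specific activity 34–101 pmol min⁻¹ (mg protein)⁻¹) preincubated with NADPH and four inhibitor concentrations for various times, in buffer with 4% propylene glycol. Tritiated androstenedione then added and remaining aromatase activity assayed 5 min. Duplicates averaged. Activity corrected against inhibitor-free controls. Apparent Ki and kinact from double-reciprocal plot of kapp vs inhibitor concentration. Limiting t1/2 = ln2/kinact.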

Aromatase [4] = target: T1, Aromatase; assay: Inactivation rate (Ki) for human placental aromatase Cytochrome P450 19A1
Aromatase [5] = target: T1, Aromatase; assay: Competitive inhibition of binding to human placental aromatase Cytochrome P450 19A1
Aromatase [6] = target: T1, Aromatase; assay: Inactivation rate (Ki) of human placental Cytochrome P450 19A1
Summary of the method: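 Inhibitor at four concentrations, in duplicate, was preincubated for various times with human placental microsomes and NADPH in buffer with 4% propylene glycol. Tritiated androstenedione was then added and residual aromatase activity assayed over 5 min. Loss was corrected against inhibitor-free controls, and first-order slopes gave k_app. Apparent Ki and k_inact came from a reciprocal k_app vs reciprocal concentration plot, with limiting t1/2 = ln2/k_inact.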

Aromatase [7] = target: T1, Aromatase; assay: Inactivation rate (Ki) for human placental Cytochrome P450 19A1; summary of the method: as §2

| Structure (SMILES) | Ratio (Aromatase [2]) | Limiting t1/2 [3] [min] | Ki (Aromatase [5]) [µM] | also measured |
| --- | --- | --- | --- | --- |
| CC1C2CCC3=CC(=O)C=CC3(C)C2CCC1(C)C(=O)O (stereo not drawn) | 23234 |  |  | Ki (Aromatase [1]): 1200 µM |
| C[C@]12C=CC(=O)C=C1CC[C@@H]1[C@@H]2CC[C@]2(C)C(=O)OC[C@@H]12 |  | 6.2 | 0.41 | Ki (Aromatase [4]): 0.39 µM |
| CC1(C(=O)O)CCC2C(CCC3=CC(=O)C=CC32C)C1 (stereo not drawn) | 18651 |  | 893 |  |
| CCC(=O)C1(C)CCC2C(CCC3=CC(=O)C=CC32C)C1 (stereo not drawn) | 1833 |  | 97 |  |
| C[C@]12C=CC(=O)C=C1CC[C@@H]1[C@@H]2CC[C@]2(C)C(=O)CC[C@@H]12 [ANDROSTENEDONE] |  | 12.6 |  |  |
| CC1(C=O)CCC2C(CCC3=CC(=O)C=CC32C)C1 (stereo not drawn) |  |  |  | Ki (Aromatase [6]): 3.98 µM |
| CC(=O)OCC1(C)CCC2C(CCC3=CC(=O)C=CC32C)C1 (stereo not drawn) | 273 |  | 13 |  |
| C[C@]12CCC(=O)C[C@@H]1CC[C@@H]1[C@@H]2CC[C@]2(C)[C@@H](O)CC[C@@H]12 [STANOLONE] | 10.6 | 12.9 |  | Ki (Aromatase [7]): 1.55 µM; Ki (Aromatase [1]): 0.22 µM |
| CC(=O)C1(C)CCC2C(CCC3=CC(=O)C=CC32C)C1 (stereo not drawn) | 670 |  | 45 |  |
| CC1(CO)CCC2C(CCC3=CC(=O)C=CC32C)C1 (stereo not drawn) |  |  |  | Ki (Aromatase [6]): 8.56 µM |
| COC(=O)C1(C)CCC2C(CCC3=CC(=O)C=CC32C)C1 (stereo not drawn) | 1898 |  |  | Ki (Aromatase [1]): 130 µM |
| CC12CCCC1C1CCC3=CC(=O)C=CC3(C)C1CC2 (stereo not drawn) | 8.8 | 15.2 | 0.69 | Ki (Aromatase [7]): 1.1 µM |
| COC(=O)C1(C)CCC2C(CCC3=CC(=O)C=CC32C)C1C (stereo not drawn) | 2600 |  | 103 |  |
